Assay outcomes: PubChem, several laboratories
The list is not random: actives were taken first. Their share in the collection is about 3.5%.
PAFAH2 FP inh: inhibitors of human PAFAH2; Q99487; recombinant PAFAH2, FP-rhodamine activity probe, fluorescence polarization; inhibition, % at 3.39 µM; 0.99% of 340,000 active; AID 492956;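 active = inhibition above the mean over all tested compounds plus 3 SD, cut at about 30% in these data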;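 also: inhibitors block probe labeling of enzyme so polarization drops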
PAFAH1B2 FP inh: PAFAH1B2 (human) inhibition. P68402. recombinant PAFAH1B2, FP-rhodamine activity probe, fluorescence polarization. inhibition, % at 3.39 µM. 1.2% of 340,000 active. AID 492953;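 active = inhibition above the mean of all tested compounds plus 3 SD, cut at about 24% in these data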
PREPL inh: human PREPL enzyme inhibition | Q4J6C6 | recombinant PREPL, fluorescence polarization activity-based probe | inhibition, % at 5.96 µM | 0.68% of 320,000 active; in the data active = inhibition above about 43%
pPAFAH inh: pPAFAH (human) enzyme inhibition; Q13093; 1.5% of 330,000 active; recombinant pPAFAH, FP-rhodamine probe fluorescence polarization; inhibition, % at 3.39 µM;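 active = inhibition above the mean inhibition across the screen plus 3 SD, cut at about 25% in these data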;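 also: inhibitors block binding of the rhodamine activity-based probe so polarization drops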
Apaf-1 inh: blocks human Apaf-1 apoptosome activity; O14727; reconstituted apoptosome caspase-3 activity, DEVD-Rh110 fluorescence; inhibition, % at 20 µM; 0.71% of 330,000 active; active = inhibition of at least 40% at 20 µM
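detection = Rh110 fluorescence intensity | test system = biochemical Apaf-1 apoptosome reconstitution | also added = cytochrome c and DEVD-Rh110 substrate | schedule = 30 min plus 50 min, RT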
PAFAH1B3 FP inh: blocks human PAF acetylhydrolase 1B catalytic subunit 3. Q15102. recombinant PAFAH1B3, FP-rhodamine probe, fluorescence polarization. inhibition, % at 3.39 µM. 0.28% of 340,000 active;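 active = inhibition above the screen-wide average of all tested compounds plus 3 SD, cut at about 25% in these data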
A number is an active result.

Results for CC(C)CCC(C)NC(=O)Cc1ccc(S(=O)(=O)N2CCOCC2)s1 (centres undefined) ?
PAFAH2 FP inh: inactive; PAFAH1B2 FP inh: inactive; PREPL inh: inactive; pPAFAH inh: inactive; Apaf-1 inh: inactive; PAFAH1B3 FP inh: inactive

Results for O=C1CCN(C2CCN(Cc3nc(Cc4ccccc4F)no3)CC2)CCN1 ?
PAFAH2 FP inh: inactive; PAFAH1B2 FP inh: inactive; PREPL inh: inactive; pPAFAH inh: inactive; Apaf-1 inh: inactive; PAFAH1B3 FP inh: inactive

What do the screens show for `COc1cc(C(O)P(=O)(OCC(C)C)c2ccc(N(C)C)cc2)cc(OC)c1OC` (centres undefined)?
PAFAH2 FP inh: inactive; PAFAH1B2 FP inh: inactive; PREPL inh: inactive; pPAFAH inh: inactive; Apaf-1 inh: inactive; PAFAH1B3 FP inh: inactive

Results for CC1CCC2C(C1)c1sc(=O)[nH]c1SC2(C)C (centres undefined) ?
PAFAH2 FP inh: inactive; PAFAH1B2 FP inh: 67.6; PREPL inh: inactive; pPAFAH inh: inactive; Apaf-1 inh: inactive; PAFAH1B3 FP inh: inactive

How did CC(OC(=O)c1ccc(CN2CCCC2=O)cc1)C(=O)Nc1ccc(Cl)cc1 (centres undefined) do in these assays?
PAFAH2 FP inh: inactive; PAFAH1B2 FP inh: inactive; PREPL inh: inactive; pPAFAH inh: inactive; Apaf-1 inh: inactive; PAFAH1B3 FP inh: inactive

What do the screens show for `CN1c2ccsc2/C(=N/NC(=O)c2c(F)cccc2F)CS1(=O)=O`?
PAFAH2 FP inh: inactive; PAFAH1B2 FP inh: inactive; PREPL inh: inactive; pPAFAH inh: inactive; Apaf-1 inh: inactive; PAFAH1B3 FP inh: inactive

Results for CC(Oc1ccc2c(-c3ccccc3)cc(=O)oc2c1)C(=O)N[C@H](Cc1c[nH]c2ccccc12)C(=O)O (some centres undefined) ?
PAFAH2 FP inh: inactive; PAFAH1B2 FP inh: 76.4; PREPL inh: inactive; pPAFAH inh: inactive; Apaf-1 inh: inactive; PAFAH1B3 FP inh: inactive

How did CCCCn1c(SCC(=O)NC(=O)Cc2ccccc2)nc2ccccc2c1=O do in these assays?
PAFAH2 FP inh: inactive; PAFAH1B2 FP inh: inactive; PREPL inh: inactive; pPAFAH inh: inactive; Apaf-1 inh: inactive; PAFAH1B3 FP inh: inactive

Results for CCSC1=N/C(=C\c2ccc3c(c2)OCO3)C(=O)S1 ?
PAFAH2 FP inh: inactive; PAFAH1B2 FP inh: inactive; PREPL inh: inactive; pPAFAH inh: inactive; Apaf-1 inh: inactive; PAFAH1B3 FP inh: inactive

Results for CC(=O)N(/N=C/c1ccc(C)cc1)c1nc(CCl)cs1 ?
PAFAH2 FP inh: inactive; PAFAH1B2 FP inh: inactive; PREPL inh: inactive; pPAFAH inh: inactive; Apaf-1 inh: inactive; PAFAH1B3 FP inh: inactive

How did O=C(CCNS(=O)(=O)c1ccccc1)OCC(=O)c1ccc(F)cc1 do in these assays?
PAFAH2 FP inh: inactive; PAFAH1B2 FP inh: inactive; PREPL inh: inactive; pPAFAH inh: 34; Apaf-1 inh: inactive; PAFAH1B3 FP inh: inactive

What do the screens show for `Nc1cccc2c(O)cccc12`?
PAFAH2 FP inh: 44.3; PAFAH1B2 FP inh: inactive; PREPL inh: inactive; pPAFAH inh: inactive; Apaf-1 inh: inactive; PAFAH1B3 FP inh: 34.9

Results for CC[C@]12c3[nH]c4cc(CCC(=O)N(C)C)ccc4c3CCN1C(=O)[C@@H](CC(=O)NC/C=C(\C)CCC=C(C)C)C[C@@H]2C(=O)N1CCN(C(=O)c2ccco2)CC1 ?
PAFAH2 FP inh: inactive; PAFAH1B2 FP inh: inactive; pPAFAH inh: 34.0; Apaf-1 inh: inactive; PAFAH1B3 FP inh: inactive

What do the screens show for `CC(=O)c1ccc(NC(=O)c2ccc(NC(=O)c3ccco3)cc2)cc1`?
PAFAH2 FP inh: inactive; PAFAH1B2 FP inh: inactive; PREPL inh: inactive; pPAFAH inh: inactive; Apaf-1 inh: inactive; PAFAH1B3 FP inh: inactive

Results for O=C(N/N=C/c1cc(Cl)cc([N+](=O)[O-])c1O)c1cc(-c2ccccn2)nc2ccccc12 ?
PAFAH2 FP inh: inactive; PAFAH1B2 FP inh: inactive; PREPL inh: inactive; pPAFAH inh: 26.7; Apaf-1 inh: inactive; PAFAH1B3 FP inh: inactive

How did NC(=O)c1cc([N+](=O)[O-])ccc1NCc1cccc(N)c1 do in these assays?
PAFAH2 FP inh: inactive; PAFAH1B2 FP inh: inactive; PREPL inh: inactive; pPAFAH inh: inactive; Apaf-1 inh: inactive; PAFAH1B3 FP inh: inactive

How did Cn1cnc(S(=O)(=O)N2CCN(c3ccc(Cl)cc3)CC2)c1 do in these assays?
PAFAH2 FP inh: inactive; PAFAH1B2 FP inh: 28.4; PREPL inh: inactive; pPAFAH inh: inactive; Apaf-1 inh: inactive; PAFAH1B3 FP inh: inactive

Results for Cc1cccc(NS(=O)(=O)c2ccc(OCC(=O)N3CCCC3)cc2)c1 ?
PAFAH2 FP inh: inactive; PAFAH1B2 FP inh: inactive; PREPL inh: inactive; pPAFAH inh: 34.1; Apaf-1 inh: inactive; PAFAH1B3 FP inh: inactive
